Test results taken from ChEMBL document CHEMBL4371053, “A novel tetrazole analogue of resveratrol is a potent anticancer agent” (Bioorg Med Chem Lett, 2019).
The source made the active and inactive calls. No cut-off for these calls is given here.

Legend:
K562 = test: Growth inhibition of human K562 cells incubated for 48 hrs by sulforhodamine B assay; assay type: functional; conditions: K562, 48 h
In short: (§1)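 NCI-60 five-dose study at 10⁻⁴, 10⁻⁵, 10⁻⁶, 10⁻⁷ and 10⁻⁸ M, 48 h incubation. Growth determined from sulforhodamine B optical density before and after exposure, relative to vehicle control and time-zero counts. GI₅₀ is the molar concentration giving 50% growth inhibition.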

HL-60(TB) = test: Growth inhibition of human HL-60(TB) cells incubated for 48 hrs by sulforhodamine B assay; assay type: functional; conditions: HL-60, 48 h; in short: as §1
HOP-62 = test: Growth inhibition of human HOP62 cells incubated for 48 hrs by sulforhodamine B assay; assay type: functional; conditions: HOP-62, 48 h; in short: as §1
RXF 393 = test: Growth inhibition of human RXF393 cells incubated for 48 hrs by sulforhodamine B assay; assay type: functional; conditions: RXF 393, 48 h; in short: as §1
ACHN = test: Growth inhibition of human ACHN cells incubated for 48 hrs by sulforhodamine B assay; assay type: functional; in short: as §1
DU-145 [1] = test: Growth inhibition of human DU145 cells at 10 uM after 48 hrs by sulforhodamine B assay relative to control; assay type: functional; conditions: DU-145, 48 h, values are per cent of control
In short: (§2)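 NCI-60 single-dose screen. Cells exposed to 10⁻⁵ M or to vehicle for 48 h. Growth measured by sulforhodamine B optical density before and after exposure. Reported as percent growth relative to vehicle control and to time-zero cell number; negative values indicate cell kill.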

SNB-19 = test: Growth inhibition of human SNB19 cells incubated for 48 hrs by sulforhodamine B assay; assay type: functional; conditions: SNB-19, 48 h
In short: (§3)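 NCI-60 screen run per Rubinstein protocol. Sulforhodamine B optical density was read before and after 48 h exposure to compound or vehicle. The single-dose pass at 10⁻⁵ M reported percent growth relative to vehicle control and time-zero cell number. The five-dose follow-up used 10⁻⁴ to 10⁻⁸ M, giving GI₅₀ as the molar concentration causing 50% growth inhibition.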

HT-29 = test: Growth inhibition of human HT-29 cells incubated for 48 hrs by sulforhodamine B assay; assay type: functional; conditions: HT-29, 48 h; in short: as §1
OVCAR-3 = test: Growth inhibition of human OVCAR3 cells at 10 uM after 48 hrs by sulforhodamine B assay relative to control; assay type: functional; conditions: OVCAR-3, 48 h, values are per cent of control; in short: as §2
KM12 = test: Growth inhibition of human KM12 cells incubated for 48 hrs by sulforhodamine B assay; assay type: functional; conditions: KM12, 48 h; in short: as §1
SF-539 = test: Growth inhibition of human SF539 cells incubated for 48 hrs by sulforhodamine B assay; assay type: functional; conditions: SF-539, 48 h; in short: as §1
MDA-MB-435 = test: Growth inhibition of human MDA-MB-435 cells incubated for 48 hrs by sulforhodamine B assay; assay type: functional; conditions: MDA-MB-435, 48 h; in short: as §1
Tubulin (Homo sapiens) = Tubulin (Homo sapiens) (UniProt P68371+Q9H4B7+P0DPH7+P68366+Q13509+Q71U36+P04350+Q3ZCM7+P07437+P68363+Q9BQE3+Q6PEY2+Q13885+Q9BVA1+Q9BUF5); test: Inhibition of tubulin (unknown origin) polymerization at 2 uM by immunoblot analysis; assay type: protein-complex assay
In short: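 Cell-based assay. Cells were treated with compound at 1.0 and 2.0 μM. Polymerized tubulin (pellet) was separated from unpolymerized tubulin (supernatant), and both fractions were immunoblotted with anti-tubulin antibody.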

UACC-62 = test: Growth inhibition of human UACC62 cells incubated for 48 hrs by sulforhodamine B assay; assay type: functional; conditions: UACC-62, 48 h; in short: as §3
MCF7 = test: Growth inhibition of human MCF7 cells incubated for 48 hrs by sulforhodamine B assay; assay type: functional; conditions: MCF7, 48 h; in short: as §1
786-0 = test: Growth inhibition of human 786-0 cells incubated for 48 hrs by sulforhodamine B assay; assay type: functional; conditions: 786-0, 48 h; in short: as §1
HCC 2998 = test: Growth inhibition of human HCC2998 cells incubated for 48 hrs by sulforhodamine B assay; assay type: functional; conditions: HCC 2998, 48 h; in short: as §1
MDA-MB-231 = test: Growth inhibition of human MDA-MB-231 cells incubated for 48 hrs by sulforhodamine B assay; assay type: functional; conditions: MDA-MB-231, 48 h; in short: as §1
NCI-H522 [2] = test: Growth inhibition of human NCI-H522 cells incubated for 48 hrs by sulforhodamine B assay; assay type: functional; conditions: NCI-H522, 48 h; in short: as §1
PC-3 = test: Growth inhibition of human PC3 cells incubated for 48 hrs by sulforhodamine B assay; assay type: functional; conditions: PC-3, 48 h; in short: as §1
OVCAR-4 = test: Growth inhibition of human OVCAR4 cells incubated for 48 hrs by sulforhodamine B assay; assay type: functional; conditions: OVCAR-4, 48 h; in short: as §1
[3] = Cytotoxicity against stromal cells (unknown origin) assessed as reduction in cell viability by alamar blue assay; assay type: cell-based; conditions: read-out: LD50 (the source's name)
SR = test: Growth inhibition of human SR cells incubated for 48 hrs by sulforhodamine B assay; assay type: functional; in short: as §3
HOP-92 = test: Growth inhibition of human HOP92 cells incubated for 48 hrs by sulforhodamine B assay; assay type: functional; conditions: HOP-92, 48 h; in short: as §1
LOX IMVI = test: Growth inhibition of human LOXIMVI cells incubated for 48 hrs by sulforhodamine B assay; assay type: functional; in short: as §1
SF-295 = test: Growth inhibition of human SF295 cells incubated for 48 hrs by sulforhodamine B assay; assay type: functional; conditions: SF-295, 48 h; in short: as §1
NCI/ADR-RES = test: Growth inhibition of human NCI/ADR-RES cells incubated for 48 hrs by sulforhodamine B assay; assay type: functional; in short: as §1
NCI-H460 = test: Growth inhibition of human NCI-H460 cells at 10 uM after 48 hrs by sulforhodamine B assay relative to control; assay type: functional; conditions: NCI-H460, 48 h, values are per cent of control; in short: as §2
SK-MEL-5 = test: Growth inhibition of human SK-MEL-5 cells incubated for 48 hrs by sulforhodamine B assay; assay type: functional; conditions: SK-MEL-5, 48 h; in short: as §3
NCI-H522 [4] = test: Growth inhibition of human NCI-H522 cells at 10 uM after 48 hrs by sulforhodamine B assay relative to control; assay type: functional; conditions: NCI-H522, 48 h, values are per cent of control; in short: as §2
NCI-H23 = test: Growth inhibition of human NCI-H23 cells incubated for 48 hrs by sulforhodamine B assay; assay type: functional; conditions: NCI-H23, 48 h; in short: as §1
M14 = test: Growth inhibition of human M14 cells incubated for 48 hrs by sulforhodamine B assay; assay type: functional; conditions: M14, 48 h; in short: as §1
U-251 = test: Growth inhibition of human U251 cells incubated for 48 hrs by sulforhodamine B assay; assay type: functional; conditions: U-251, 48 h; in short: as §3
SK-MEL-28 = test: Growth inhibition of human SK-MEL-28 cells incubated for 48 hrs by sulforhodamine B assay; assay type: functional; conditions: SK-MEL-28, 48 h; in short: as §1
Hs-578T = test: Growth inhibition of human Hs578T cells incubated for 48 hrs by sulforhodamine B assay; assay type: functional; in short: as §1
COLO 205 = test: Growth inhibition of human COLO205 cells incubated for 48 hrs by sulforhodamine B assay; assay type: functional; conditions: COLO 205, 48 h; in short: as §1
DU-145 [5] = test: Growth inhibition of human DU145 cells incubated for 48 hrs by sulforhodamine B assay; assay type: functional; conditions: DU-145, 48 h; in short: as §1
RPMI-8226 = test: Growth inhibition of human RPMI8226 cells incubated for 48 hrs by sulforhodamine B assay; assay type: functional; conditions: RPMI-8226, 48 h; in short: as §1
HCT-15 = test: Growth inhibition of human HCT15 cells incubated for 48 hrs by sulforhodamine B assay; assay type: functional; conditions: HCT-15, 48 h; in short: as §1

`COc1ccc(/C(=C/c2ccc3ccccc3c2)c2nnn[nH]2)cc1OC` showed a GI50 (K562) of 670 nM, a GI50 (HL-60(TB)) of 2560 nM and a GI50 (HOP-62) of 2330 nM. For the same molecule, the GI50 (RXF 393) was 2480 nM, the GI50 (ACHN) was 11.3 µM and the growth, % of control at 10 µM (DU-145 [1]) was 20.9%. It also gave a GI50 (SNB-19) of 7.84 µM, a GI50 (HT-29) of 2690 nM and a growth, % of control at 10 µM (OVCAR-3) of -17.3%. For the same molecule, the GI50 (KM12) was 2790 nM, the GI50 (SF-539) was 2380 nM and the GI50 (MDA-MB-435) was 300 nM. The inhibition (Tubulin (Homo sapiens)) was “inactive”, the GI50 (UACC-62) was 860 nM and the GI50 (MCF7) was 4.12 µM. It also gave a GI50 (786-0) of 5.72 µM, a GI50 (HCC 2998) of 5.2 µM and a GI50 (MDA-MB-231) of 12.5 µM. It also gave a GI50 (NCI-H522 [2]) of 1140 nM, a GI50 (PC-3) of 2360 nM and a GI50 (OVCAR-4) of 7.78 µM. It also gave a CC50 [3] greater than 50 µM, a GI50 (SR) of 2230 nM and a GI50 (HOP-92) of 4.59 µM. The GI50 (LOX IMVI) was 5.63 µM, the GI50 (SF-295) was 1.51 µM and the GI50 (NCI/ADR-RES) was 1030 nM. The growth, % of control at 10 µM (NCI-H460) was 14.1%, the GI50 (SK-MEL-5) was 4.68 µM and the growth, % of control at 10 µM (NCI-H522 [4]) was -2.85%. It also gave a GI50 (NCI-H23) of 5.29 µM, a GI50 (M14) of 1900 nM and a GI50 (U-251) of 4.46 µM. It also gave a GI50 (SK-MEL-28) of 8.07 µM, a GI50 (Hs-578T) of 2230 nM and a GI50 (COLO 205) of 2270 nM. It also gave a GI50 (DU-145 [5]) of 3.53 µM, a GI50 (RPMI-8226) of 4.02 µM and a GI50 (HCT-15) of 2920 nM.

In the case of `COc1ccc(/C=C(/c2cc(OC)c(OC)c(OC)c2)c2nnn[nH]2)cc1O`, the GI50 (K562) is reported as less than 10 nM, the GI50 (HL-60(TB)) is reported as less than 10 nM and the GI50 (HOP-62) is reported as less than 10 nM. For the same molecule, the GI50 (RXF 393) was less than 10 nM, the GI50 (ACHN) was less than 0.01 µM and the growth, % of control at 10 µM (DU-145 [1]) was 3.41%. For the same molecule, the GI50 (SNB-19) was less than 0.01 µM, the GI50 (HT-29) was 2200 nM and the growth, % of control at 10 µM (OVCAR-3) was -8.5%. It also gave a GI50 (KM12) of less than 10 nM, a GI50 (SF-539) of less than 10 nM and a GI50 (MDA-MB-435) of less than 10 nM. The inhibition (Tubulin (Homo sapiens)) was “Active”, the GI50 (UACC-62) was less than 10 nM and the GI50 (MCF7) was less than 0.01 µM. The GI50 (786-0) was less than 0.01 µM, the GI50 (HCC 2998) was less than 0.01 µM and the GI50 (MDA-MB-231) was less than 0.01 µM. The GI50 (NCI-H522 [2]) was less than 10 nM, the GI50 (PC-3) was less than 10 nM and the GI50 (OVCAR-4) was less than 0.01 µM. It also gave a CC50 [3] greater than 50 µM, a GI50 (SR) of less than 10 nM and a GI50 (HOP-92) of less than 0.01 µM. For the same molecule, the GI50 (LOX IMVI) was less than 0.01 µM, the GI50 (SF-295) was 5.28 µM and the GI50 (NCI/ADR-RES) was less than 10 nM. It also gave a growth, % of control at 10 µM (NCI-H460) of 2.67%, a GI50 (SK-MEL-5) of less than 0.01 µM and a growth, % of control at 10 µM (NCI-H522 [4]) of -6.32%. For the same molecule, the GI50 (NCI-H23) was less than 0.01 µM, the GI50 (M14) was less than 10 nM and the GI50 (U-251) was less than 0.01 µM. For the same molecule, the GI50 (SK-MEL-28) was less than 0.01 µM, the GI50 (Hs-578T) was less than 10 nM and the GI50 (COLO 205) was 970 nM. It also gave a GI50 (DU-145 [5]) of less than 0.01 µM, a GI50 (RPMI-8226) of less than 0.01 µM and a GI50 (HCT-15) of less than 10 nM.
